A short description of data set [1]: folding enthalpy; higher = less favourable; fluorescence melt of hairpins on a sequencing array, two-state fit. Particulars: sodium 0.088 M. Put shortly:
(§1)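 Folding enthalpy and melting temperature were estimated with bootstrapped two-state fits and combined across four replicates by inverse-variance weighting, with fitted temperatures raised by 9.35 °C to match UV melts. The data were Cy3 fluorescence of library hairpins, with annealed Cy3 and quencher oligos, on a sequenced MiSeq flow cell in 50 mM Na-HEPES pH 8.0, 25 mM NaCl, imaged in 2.5 °C steps up to 60 °C and normalised to pre-quench Cy3 and control constructs.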

Data set [2] in a line: melting temperature; fluorescence melt of hairpins on a sequencing array, two-state fit, raised by 9.35 °C to match UV melts. The settings on record: sodium 0.088 M. Put shortly:
as §1

GCAACGCGAAAGCTATGC (((..((....))..))): the folding enthalpy in data set [1] is -11.6 kcal/mol. For the same sequence, the Tm in data set [2] was 36.8 °C.
In the case of GCAACGCGAAAGCTTCGC ((.(.((....)).).)), the folding enthalpy in data set [1] was -8.73 kcal/mol. In addition, the Tm in data set [2] amounted to 30 °C.
For the sequence GCAACGGGAAACCGCTGC (((.(((....))).))), in data set [1], the folding enthalpy was -44 kcal/mol. The Tm in data set [2] was 51.5 °C.
Consider GCAACTCGAAAGAGTGC (((.(((....)))))), for which the folding enthalpy in data set [1] was -33.5 kcal/mol. Further, in data set [2], the Tm turned out to be 55.8 °C.
For the sequence GCAACTGCGAAAGCATGC (((..(((....)))))), in data set [1], the folding enthalpy was -13.5 kcal/mol. Also, the Tm in data set [2] was determined as 40.2 °C.
For GCAACTGGAAACAGTTGC (((((((....))))))), the folding enthalpy in data set [1] was -47.5 kcal/mol. Moreover, the Tm in data set [2] was 67.1 °C.
Take GCAAGAACGAAAGTTTGC (((..(((....)))))): in data set [1], the folding enthalpy is -22.5 kcal/mol. For the same sequence, the Tm in data set [2] was found to be 42.7 °C.
In the case of GCAAGAGGAAACTCTCGC ((.((((....)))).)), in data set [1], the folding enthalpy is -25.6 kcal/mol. Besides, in data set [2], the Tm came to 37.6 °C.
Turning to GCAAGAGGAAACTCTTGC (((((((....))))))), the folding enthalpy in data set [1] was -40.5 kcal/mol. Moreover, the Tm in data set [2] was determined as 64.9 °C.
The matching figures for GCAAGCGAAAGCTCTGC ((((((....))).))): -20 kcal/mol and 45.9 °C.
As for GCAAGCGGAAACGCCTGC (((.(((....))).))), the folding enthalpy in data set [1] is -17.1 kcal/mol. For the same sequence, in data set [2], the Tm turned out to be 54.2 °C.
Turning to GCAAGCGGAAACGCTCGC ((.((((....)))).)), in data set [1], the folding enthalpy is -22.6 kcal/mol. Further, the Tm in data set [2] worked out at 52.7 °C.
The matching figures for GCAAGCTCGAAAGAGTGC (((..(((....)))))): -16.9 kcal/mol and 36.9 °C.
For the sequence GCAAGGCGAAAGCATAGC ((.(.((....)).).)), in data set [1], the folding enthalpy was -14.8 kcal/mol. For the same sequence, the Tm in data set [2] was found to be 39.6 °C.
On the same counts, the results for GCAAGGCGAAAGCCAGGC ((..(((....)))..)) are -18.8 kcal/mol and 52.2 °C.
Take GCAAGGCGAAAGCGTTGC ((((.((....)).)))): in data set [1], the folding enthalpy was -33.1 kcal/mol. For the same sequence, in data set [2], the Tm was found to be 67.2 °C.
On to GCAAGGGGAAACCCCTGC (((.(((....))).))), for which the folding enthalpy in data set [1] was -27.4 kcal/mol. Further, the Tm in data set [2] came out at 51.1 °C.
Take GCAAGGGGAAACCCTCGC ((.((((....)))).)): the folding enthalpy in data set [1] was -23.4 kcal/mol. Also, in data set [2], the Tm came out at 45 °C.
As for GCAAGTGGAAACGCTTGC (((((.(....).))))), in data set [1], the folding enthalpy is -39.1 kcal/mol. Moreover, the Tm in data set [2] amounted to 54.9 °C.
GCAAGTTCGAAAGAATGC (((..(((....)))))): the folding enthalpy in data set [1] was -11.8 kcal/mol. Further, in data set [2], the Tm is 27.3 °C.
On the same counts, the results for GCAATAGGAAACCATTGC (((((.(....).))))) are -28 kcal/mol and 39.2 °C.
On the same counts, the results for GCAATCACGAAAGTGTGC (((..(((....)))))) are -19.5 kcal/mol and 39.9 °C.
On to GCAATCCGAAAGGACTGC (((.(((....))).))), for which, in data set [1], the folding enthalpy is -17.6 kcal/mol. The Tm in data set [2] turned out to be 49.8 °C.
On the same counts, the results for GCAATCCGAAAGGAGTGC (((.(((....))).))) are -48 kcal/mol and 61.1 °C.
On to GCAATCGAAAGATCTGC ((((((....))).))), for which the folding enthalpy in data set [1] is -18 kcal/mol. In data set [2], the Tm came to 35.2 °C.
As to GCAATCGAAAGATTGC ((((((....)))))), in data set [1], the folding enthalpy is -42.2 kcal/mol. Further, the Tm in data set [2] is 64 °C.
Regarding GCAATCGAAAGATTTTGC ((((((....)))..))), the folding enthalpy in data set [1] was -14.8 kcal/mol. For the same sequence, the Tm in data set [2] came to 28.8 °C.
Consider GCAATCGGAAACGATCAC (..((((....))))..), for which, in data set [1], the folding enthalpy is -12 kcal/mol. Further, the Tm in data set [2] was 25.1 °C.
For the sequence GCAATGCCGAAAGGCTGC (((..(((....)))))), in data set [1], the folding enthalpy was -15.6 kcal/mol. In addition, the Tm in data set [2] turned out to be 49.1 °C.
Regarding GCAATGCGAAAGCAAGGC ((..(((....)))..)), in data set [1], the folding enthalpy was -18.7 kcal/mol. For the same sequence, the Tm in data set [2] stood at 43.7 °C.
Take GCAATGCGAAAGCACGGC ((..(((....)))..)): the folding enthalpy in data set [1] is -19.9 kcal/mol. The Tm in data set [2] is 36.3 °C.
For GCAATGCGAAAGCATGC (((.(((....)))))), the folding enthalpy in data set [1] is -22.9 kcal/mol. Further, in data set [2], the Tm worked out at 63 °C.
As for GCAATGCGAAAGCGTGGC ((.(.((....)).).)), the folding enthalpy in data set [1] was -33.7 kcal/mol. For the same sequence, the Tm in data set [2] came out at 56.6 °C.
For the sequence GCAATGCGAAAGCTTTGC ((((.((....)).)))), the folding enthalpy in data set [1] was -39.1 kcal/mol. Besides, the Tm in data set [2] turned out to be 63 °C.
With GCAATGGGAAACCATCAC (..((((....))))..), the folding enthalpy in data set [1] is -10.7 kcal/mol. Further, the Tm in data set [2] worked out at 22.8 °C.
In the case of GCAATGGGAAACCATTAC (.(((((....))))).), the folding enthalpy in data set [1] was -14.9 kcal/mol. In addition, the Tm in data set [2] was 33.9 °C.
As for GCAATGGGAAACCATTGC (((((((....))))))), the folding enthalpy in data set [1] was -39.2 kcal/mol. Moreover, the Tm in data set [2] came to 66.2 °C.
